Laboratory results taken from ChEMBL document CHEMBL1130025, “Dihydro(alkylthio)(naphthylmethyl)oxopyrimidines: novel non-nucleoside reverse transcriptase inhibitors of the S-DABO series” (J Med Chem, 1997).

How the values were obtained:
[1] = molecular target: Human immunodeficiency virus type 1 reverse transcriptase (Human immunodeficiency virus 1, UniProt Q72547); assay: Compound concentration required to inhibit the HIV-1 recombinant Reverse transcriptase (rRT) activity by 50%.
[2] = test system: Human immunodeficiency virus type 1; assay: Selectivity index is the ratio of CC50 to EC50; conditions: Human immunodeficiency virus 1
H9 = assay: Ability to inhibit HIV-1 multiplication in chronically infected H9/IIIB cells; type: functional, cell-based; conditions: Homo sapiens
Procedure, shortened: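 Value taken as compound dose lowering infectious HIV-1 titer by 1 log in chronically infected H9/IIIB cells. Titer was read in C8166 cells by limiting dilution (1:2, 4 replica wells per dilution), with light-microscope scoring of cytopathicity after 4 days, expressed as CCID50/mL. Data are means of three separate experiments.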

MT4 [3] = assay: (§1) Inhibitory activity against resistant HIV-1 strain MC639r was determined.; type: functional, cell-based; conditions: Homo sapiens
MT4 [4] = assay: (§2) Inhibitory activity against resistant HIV-1 strain NevR was determined.; type: functional, cell-based; conditions: Homo sapiens
MT4 [5] = assay: Dose required to achieve 50% protection of MT-4 cells from the HIV-1 induced cytopathogenicity in HIV-1 infected MT-4 cells; conditions: Homo sapiens
C8166 = assay: Ability to inhibit HIV-2 multiplication in acutely infected C8166 cells; type: functional, cell-based; conditions: Homo sapiens
Procedure, shortened: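 C8166 cells (1×10^4 per well) in RPMI 1640 with 10% FCS were infected with 1000 CCID50 of HIV-2 ROD, alongside serial compound dilutions from DMSO stock. After 5 days at 37 °C, viable cells were counted by MTT. EC50 is the dose giving 50% protection from virus-induced cytopathicity. Data are means of three experiments.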

MT4 [6] = assay: Dose required to reduce the viability of mock-infected cells by 50%; type: functional; conditions: Homo sapiens
Procedure, shortened: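 Mock-infected MT-4 cells (1×10^4 per well) were exposed to compound dilutions in parallel with the antiviral assay. After 4 days at 37 °C, viability was measured by MTT. CC50 is the dose reducing viable cell number by 50%.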

MT4 [7] = assay: Inhibitory activity against resistant HIV-1 strain Nevr was determined; type: functional, cell-based; conditions: Homo sapiens
MT4 [8] = assay: as §1; type: functional, Homo sapiens
MT4 [9] = assay: as §2; type: functional, Homo sapiens
MT4 [10] = assay: Inhibitor activity against resistant HIV-1 strain MC639r was determined.; type: functional, cell-based; conditions: Homo sapiens

`Oc1cc(Cc2ccc3ccccc3c2)nc(SC2CCCCC2)n1` was tested, and the IC50 [1] was 33.1 µM, the Ratio [2] was over 128 and the EC50 (H9) was over 100 µM. For the same compound, the EC50 (MT4 [3]) was 20 µM, the EC50 (MT4 [4]) was over 100 µM and the EC50 (MT4 [5]) was 1.7 µM. For the same compound, the EC50 (C8166) was over 100 µM and the CC50 (MT4 [6]) was over 300 µM.
With `CCC(C)Sc1nc(O)c(C)c(Cc2cccc3ccccc23)n1` (configuration not stated) the Ratio [2] was over 300, the EC50 (H9) was over 100 µM and the EC50 (MT4 [3]) was 6 µM. It also gave an EC50 (MT4 [4]) of over 100 µM, an EC50 (MT4 [5]) of 1 µM and an EC50 (C8166) of over 100 µM. For the same compound, the CC50 (MT4 [6]) was over 300 µM.
In the case of `Oc1cc(Cc2cccc3ccccc23)nc(SC2CCCC2)n1`, the Ratio [2] is reported as over 150, the EC50 (H9) is reported as over 100 µM and the EC50 (MT4 [4]) is reported as over 100 µM. For the same compound, the EC50 (MT4 [5]) was 2 µM, the EC50 (C8166) was over 100 µM and the EC50 (MT4 [7]) was over 100 µM. The CC50 (MT4 [6]) was over 300 µM.
`Cc1c(O)nc(SC2CCCC2)nc1Cc1cccc2ccccc12` showed a Ratio [2] of over 50, an EC50 (H9) of over 100 µM and an EC50 (MT4 [3]) of 16.2 µM. For the same compound, the EC50 (MT4 [4]) was over 100 µM, the EC50 (MT4 [5]) was 6 µM and the EC50 (C8166) was over 100 µM. It also gave a CC50 (MT4 [6]) of over 300 µM.
Compound `CCC(C)Sc1nc(O)cc(Cc2cccc3ccccc23)n1` (configuration not stated) has an IC50 [1] of 8.1 µM, a Ratio [2] of over 909 and an EC50 (H9) of over 100 µM. The EC50 (MT4 [3]) was 2.1 µM, the EC50 (MT4 [4]) was over 100 µM and the EC50 (MT4 [5]) was 0.33 µM. For the same compound, the EC50 (C8166) was over 100 µM and the CC50 (MT4 [6]) was over 300 µM.
`Cc1cn([C@H]2C[C@H](N=[N+]=[N-])[C@@H](CO)O2)c(=O)[nH]c1=O` [ZIDOVUDINE] gave an EC50 (H9) of over 20 µM, an EIC50 (MT4 [8]) of 0.003 µM and an EC50 (C8166) of 0.015 µM. It also gave a CC50 (MT4 [6]) of over 80 µM and an EIC50 (MT4 [9]) of 0.013 µM.
For `CCC(C)Sc1nc(O)cc(Cc2ccc3ccccc3c2)n1` (configuration not stated), the IC50 [1] was 7.4 µM, the Ratio [2] was 14 and the EC50 (H9) was over 100 µM. It also gave an EC50 (MT4 [3]) of 4.1 µM, an EC50 (MT4 [4]) of over 100 µM and an EC50 (MT4 [5]) of 2.8 µM. The EC50 (C8166) was over 100 µM and the CC50 (MT4 [6]) was 40 µM.
Work on `Cc1cccc(Cc2nc(SC3CCCCC3)nc(O)c2C)c1` yielded an IC50 [1] of 0.9 µM, a Ratio [2] of over 500 and an EC50 (H9) of over 100 µM. For the same compound, the EC50 (MT4 [3]) was over 100 µM, the EC50 (MT4 [4]) was over 100 µM and the EC50 (C8166) was over 100 µM. The CC50 (MT4 [6]) was over 300 µM.
`Cc1ccnc2c1NC(=O)c1cccnc1N2C1CC1` [NEVIRAPINE] gave an EC50 (H9) of over 100 µM, an EC50 (MT4 [3]) of 0.31 µM and an EC50 (MT4 [4]) of over 100 µM. For the same compound, the EC50 (MT4 [5]) was 0.25 µM, the EC50 (C8166) was over 100 µM and the CC50 (MT4 [6]) was over 300 µM.
With `CCC(C)Sc1nc(O)c(C)c(COc2ccccc2)n1` (configuration not stated) the Ratio [2] was 7, the EC50 (H9) was over 100 µM and the EC50 (MT4 [4]) was over 100 µM. The EC50 (MT4 [5]) was 8.9 µM, the EC50 (MT4 [10]) was over 100 µM and the EC50 (C8166) was over 100 µM. For the same compound, the CC50 (MT4 [6]) was 60 µM.
Compound `CCC(C)Sc1nc(O)c(C)c(Cc2ccc3ccccc3c2)n1` (configuration not stated) has a Ratio [2] of 47, an EC50 (H9) of over 100 µM and an EC50 (MT4 [3]) of 17.8 µM. The EC50 (MT4 [4]) was over 100 µM, the EC50 (MT4 [5]) was 1.7 µM and the EC50 (C8166) was over 100 µM. The CC50 (MT4 [6]) was 80 µM.
